# Source: the RNAGym collection of RNA variant scans (doi:10.1126/science.aae0568)
# This sample holds only a part of the variants without activity.
# B1: tRNA (parent)
# chain: GUUCCGUUGGCGUAAUGGUAACGCGUCUCCCUCCUAAGGAGAAGACUGCGGGUUCGAGUCCCGUACGGAACG
# Variants of: B1
# Assay: yeast fitness relative to wild type (ratio to wild type); higher = fitter; tRNA-Arg(CCU), competitive growth, 37 C, YPD
# Method in brief: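 Genotype frequency changes were the basis for Darwinian fitness relative to wild type. The frequencies came from 100-nucleotide paired-end sequencing of gene amplicons from the start population and each end population of pooled yeast strains with tRNA-Arg(CCU) gene variants at the native locus. Competition ran in YPD at 37°C for 24 hours in six replicates, genotypes needed ≥ 100 starting reads, and estimates < 0.5 were set to 0.5.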
row,Variant,yeast fitness
1,A37U A70C,0.917
2,A37U A70G,0.72
3,A36U G41A C49G,0.601
4,A37G A40U C49A A57U,≤ 0.5
5,A37G A42G A70U,0.539
6,A37U U64C,0.77
7,A37G C46U C55U,≤ 0.5
8,A37U C62U,0.859
9,A37G C55A,≤ 0.5
10,G38A C46U A69U,0.686
11,A37U C55G,0.609
12,A37U C55A,≤ 0.5
13,A37U C55U,0.594
14,A36U C66A,≤ 0.5
15,A37U C55A C60U,≤ 0.5
16,A37G G41C A43U C66U A69C,≤ 0.5
17,A36U G48A C49A,≤ 0.5
18,G38A C61G G68C,≤ 0.5
19,A37C G58A,0.844
20,A36U U53G A69U,≤ 0.5
21,G38A A65U,0.739
22,A37G G38A C55U U59G,≤ 0.5
23,A37U A45C,0.64
24,A37U A45G,0.777

row,Variant,yeast fitness
1,A37U A42G A45U,0.592
2,A37G A70G,0.832
3,A36U G52A C60G,≤ 0.5
4,A36U G52A C60A,≤ 0.5
5,G38A A40U G58C,0.853
6,A37C C62G A69C,≤ 0.5
7,A36U G41C A45U C49U C60U,≤ 0.5
8,A37C G67A,0.696
9,A37C G67C,0.846
10,A36U G67C,0.602
11,A36U G67A,0.63
12,A37U C60U,0.519
13,A37U C60G,0.516
14,A37C G56A A69U,0.647
15,A37G G68A,0.88
16,A37G G68C,0.665
17,A36U U54C,0.559
18,A37U A57C G58A A69U A70C,0.542
19,A37C,0.913
20,A37U,0.722
21,A37G,0.734
22,A37U C55U C61G A65U A70U,≤ 0.5
23,A37U C62U G67A,≤ 0.5
24,G38A A40G C66A,0.597

row,Variant,yeast fitness
1,A37U G58C,0.789
2,A37C C62U,0.913
3,A37C C46U A69C,0.682
4,A37U A40C A42G,≤ 0.5
5,G38A G44C,0.712
6,G38A C55A,0.71
7,A37U A43G G63A G67C A70G,0.802
8,A37G G44C A57U G67U A69C,≤ 0.5
9,A36U G56C A69U,0.669
10,A36U G39C A57U,≤ 0.5
11,A37U G51A U53G U54C,≤ 0.5
12,A37C G39C C49U,≤ 0.5
13,A37U G51A C55U,≤ 0.5
14,A37C G56A,0.829
15,A36U G39A A45G,≤ 0.5
16,A36U G51A,0.61
17,A36U G51C,0.612
18,A37C C49G A65C,≤ 0.5
19,G38A G41C A69U,0.822
20,A37U A65U C66G,≤ 0.5
21,A37G C60G G68A,≤ 0.5
22,G38A A42C A45U G52A,≤ 0.5
23,A37C C49G A57C A70G,0.516
24,A37U U53G A65U,≤ 0.5

row,Variant,yeast fitness
1,A37G G41A,0.805
2,A37U G51C A57C,0.552
3,A37U A43U A57U C66A,≤ 0.5
4,G38A A40U G50C C60G,≤ 0.5
5,A37C G38A,0.636
6,A37U G44A U54A C62G C66G A69G,≤ 0.5
7,A36U G39C C61U,≤ 0.5
8,G38A C62U,0.961
9,A37U G50C G67A,≤ 0.5
10,A37C G63C,0.663
11,A37C G63A,0.612
12,A37C G41C A45G,≤ 0.5
13,A37C A43U A65U,0.651
14,A36U U47A,0.697
15,A36U C62G,0.623
16,A37G C49A,0.546
17,A37G C49G,0.788
18,A37C C49U C55U G63A G67C,≤ 0.5
19,A37C A42U C49A A65U,0.609
20,A37G A42U G48C C49U,0.599
21,A37C G52C C60G C61A C66U,≤ 0.5
22,A37C A43U U47C A69U,0.688
23,A37C G51A G67A,0.584
24,A37G A40C C61G A69U,≤ 0.5

row,Variant,yeast fitness
1,G38A A42U U54A,≤ 0.5
2,A37G A40G A45U,0.566
3,A37U G56C A57U,≤ 0.5
4,A37U G50A,0.804
5,A37C C62U C66G,≤ 0.5
6,A37C G39C A65U,≤ 0.5
7,A37U G38A U59A,≤ 0.5
8,A37G G56A G63A,≤ 0.5
9,A37G C46U,0.722
10,A37C A65C,0.797
11,A37U C46G U54C C61A,0.543
12,A37U C46G C55A U59C C61A C62U,0.524
13,A36U G48C C55G,≤ 0.5
14,A37C U59G,0.712
15,A37G A57C,0.545
16,A37C C55A,0.599
17,A37C C55U,0.769
18,A37C C55G G56A A69C,≤ 0.5
19,A37G U64A,0.61
20,A37U A40U U64C G67A,≤ 0.5
21,A37G A43G C55A G56A,0.6
22,A36U C61U A65U,≤ 0.5
23,A37U G52C,≤ 0.5
24,A37U G51A C66G,≤ 0.5

row,Variant,yeast fitness
1,A37U U47A C62U,0.531
2,G38A C66U,0.909
3,G38A C66A,0.72
4,A36U G51A G58C U59A,≤ 0.5
5,A37C U64G,0.684
6,G38A A45C A69U,0.684
7,A37G G51C C62G,0.55
8,A37G C55A G58C G68C,≤ 0.5
9,A37C C49U C60G,≤ 0.5
10,A36U G50U A57U,0.616
11,A37U G44A,0.602
12,A37U G44C,0.784
13,A37G U53A,≤ 0.5
14,A37G A42G,0.838
15,A37U C49A G52A C55U G56A,0.529
16,A37C C46G G51A G52A,≤ 0.5
17,A37U U47C U53G C62U,≤ 0.5
18,A37U G44A G67U A70G,≤ 0.5
19,A37U G51A G52C U59C,0.619
20,A37C C49U G51A,≤ 0.5
21,A37C G52C,0.537
22,A37U G44A C49U A57C C61G,≤ 0.5
23,A37C A45G,0.818
24,A37U A42G A69U,≤ 0.5

row,Variant,yeast fitness
1,A37U A42G A69C,≤ 0.5
2,G38A A57G,0.854
3,A37U A43C U47C C60G,≤ 0.5
4,A37C G39C G50C,≤ 0.5
5,A37G A45C C61G,≤ 0.5
6,A37G A45C C61U,0.579
7,A37U C61U A70G,0.572
8,A37U C62U C66G,≤ 0.5
9,A37G A43G A69U,0.802
10,G38A C61U,0.931
11,A37U U54G,≤ 0.5
12,A36U G48A C49A G68A,≤ 0.5
13,A37U A45C G52C,≤ 0.5
14,A37G A65C,0.942
15,G38A C60G,0.623
16,G38A C60A,0.646
17,A37C C60G C66G A70G,≤ 0.5
18,A37C C55G G68C,0.556
19,A37G A43U,0.631
20,A37G A43C,0.89
21,A37U A42U G52C,0.575
22,A36U U59C C62G,≤ 0.5
23,G38A G39C C60A C66G,≤ 0.5
